From ChEMBL document CHEMBL1125170, “A novel series of selective leukotriene antagonists: exploration and optimization of the acidic region in 1,6-disubstituted indoles and indazoles” (1990)
One block for each compound: values may come before it. The source made the active and inactive calls. The calls are words filed in the database; no cut-off is given here.

Columns and labels:
Cavia porcellus [1] = assay: In vivo percent protection against aerosolized LTD4 induced dyspnea in guinea pig at 1 umol/kg po (180 minutes post oral dosing); 40/6; assay type: functional
Cavia porcellus [2] = organism: Cavia porcellus; assay: Dissociation constant KB = [antagonist]/(dose ratio -1). KB determined in guinea pig tracheal spirals with LTE4 as agonist.; assay type: functional, Trachea
How it was run: (§1)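 Isolated guinea pig tracheal strips in Krebs' buffer with indomethacin (5 μM), 37 °C, 95% O2/5% CO2, resting tension 2 g. Carbachol (30 μM) sets the maximum. Antagonist incubated 30 min, then cumulative LTE4 concentration–response curves in log increments, one curve per tissue. EC50 by linear regression, paired vehicle controls. KB = [antagonist]/(DR − 1) (Furchgott).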

Cavia porcellus [3] = organism: Cavia porcellus; assay: In vitro antagonism of 8 nM of peptidoleukotriene (LTE4) induced contraction of guinea pig tracheal spirals at 3.3 X E-7M concentration; assay type: functional, Trachea
How it was run: (§2)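 Guinea pig tracheal spirals held at 37 °C in modified Krebs' (mM: NaCl 119, KCl 4.6, CaCl2 1.8, MgCl2 0.5, NaHCO3 24.9, NaH2PO4 1.0, glucose 11.1) plus indomethacin 5 μM, resting tension 2 g, isometric recording. After reproducible 8 nM LTE4 responses, compound added for 10 min, then rechallenged. % inhibition is adjusted for the paired vehicle tissue. At least four spirals, paired t test.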

Cavia porcellus [4] = assay: In vivo percent protection against aerosolized LTD4 induced dyspnea in guinea pig at 126 umol/kg po (60 minutes post oral dosing); 33/5; assay type: functional
[5] = target: T1, Cysteinyl leukotriene receptor 1 (Cavia porcellus) (UniProt Q2NNR5); assay: Dissociation constant KB = [antagonist]/(dose ratio -1).KB determined in guinea pig tracheal spirals with LTE4 as agonist; assay type: functional, tissue-based; details: Trachea; how it was run: as §1
T1 sequence (whole entry): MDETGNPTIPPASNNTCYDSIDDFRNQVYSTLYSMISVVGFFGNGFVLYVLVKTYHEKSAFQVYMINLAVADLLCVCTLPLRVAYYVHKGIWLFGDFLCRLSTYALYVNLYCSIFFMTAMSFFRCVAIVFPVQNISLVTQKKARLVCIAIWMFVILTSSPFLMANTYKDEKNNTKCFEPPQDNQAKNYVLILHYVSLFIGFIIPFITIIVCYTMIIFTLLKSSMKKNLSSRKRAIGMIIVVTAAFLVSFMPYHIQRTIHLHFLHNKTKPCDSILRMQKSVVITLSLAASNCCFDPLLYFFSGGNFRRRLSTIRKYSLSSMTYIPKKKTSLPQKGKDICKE

Cavia porcellus [6] = organism: Cavia porcellus; assay: In vitro antagonism of 8 nM of peptidoleukotriene (LTE4) induced contraction of guinea pig tracheal spirals at 100 X E-7M concentration; Not significant; assay type: functional, Trachea; how it was run: as §2
Cavia porcellus [7] = organism: Cavia porcellus; assay: In vitro antagonism of 8 nM of peptidoleukotriene (LTE4) induced contraction of guinea pig tracheal spirals at 0.001 X E-7M concentration; assay type: functional, Trachea; how it was run: as §2
Cavia porcellus [8] = organism: Cavia porcellus; assay: In vitro antagonism of 8 nM of peptidoleukotriene (LTE4) induced contraction of guinea pig tracheal spirals at 0.01 X E-7M concentration; assay type: functional, Trachea; how it was run: as §2
Cavia porcellus [9] = assay: In vivo percent protection against aerosolized LTD4 induced dyspnea in guinea pig at 10 umol/kg po (180 minutes post oral dosing); 37/8; assay type: functional
Cavia porcellus [10] = assay: In vivo percent protection against aerosolized LTD4 induced dyspnea in guinea pig at 30 umol/kg po (180 minutes post oral dosing); 89/8; assay type: functional
Cavia porcellus [11] = organism: Cavia porcellus; assay: In vitro antagonism of 8 nM of peptidoleukotriene (LTE4) induced contraction of guinea pig tracheal spirals at 0.033 X E-7M concentration; assay type: functional, Trachea; how it was run: as §2
Cavia porcellus [12] = organism: Cavia porcellus; assay: In vitro antagonism of 8 nM of peptidoleukotriene (LTE4) induced contraction of guinea pig tracheal spirals at 3 X E-7M concentration; assay type: functional, Trachea; how it was run: as §2
Cavia porcellus [13] = organism: Cavia porcellus; assay: In vitro antagonism of 8 nM of peptidoleukotriene (LTE4) induced contraction of guinea pig tracheal spirals at 10 X E-7M concentration; assay type: functional, Trachea; how it was run: as §2
Cavia porcellus [14] = assay: In vivo percent protection against aerosolized LTD4 induced dyspnea in guinea pig at 113 umol/kg po (60 minutes post oral dosing); 14/4; assay type: functional
Cavia porcellus [15] = assay: In vivo percent protection against aerosolized LTD4 induced dyspnea in guinea pig at 30 umol/kg po (180 minutes post oral dosing); 67/11; assay type: functional
Cavia porcellus [16] = assay: In vivo percent protection against aerosolized LTD4 induced dyspnea in guinea pig at 30 umol/kg po (60 minutes post oral dosing); 48/12; assay type: functional
Cavia porcellus [17] = organism: Cavia porcellus; assay: In vitro antagonism of 8 nM of peptidoleukotriene (LTE4) induced contraction of guinea pig tracheal spirals at 0.33 X E-7M concentration; assay type: functional, Trachea; how it was run: as §2
Cavia porcellus [18] = organism: Cavia porcellus; assay: In vitro antagonism of 8 nM of peptidoleukotriene (LTE4) induced contraction of guinea pig tracheal spirals at 0.1 X E-7M concentration; assay type: functional, Trachea; how it was run: as §2
Cavia porcellus [19] = assay: In vivo percent protection against aerosolized LTD4 induced dyspnea in guinea pig at 30 umol/kg po (180 minutes post oral dosing); 43/7; assay type: functional
Cavia porcellus [20] = organism: Cavia porcellus; assay: In vitro antagonism of 8 nM of peptidoleukotriene (LTE4) induced contraction of guinea pig tracheal spirals at 100 X E-7M concentration; Not active; assay type: functional; details: Trachea; how it was run: as §2
Cavia porcellus [21] = organism: Cavia porcellus; assay: In vitro antagonism of 8 nM of peptidoleukotriene (LTE4) induced contraction of guinea pig tracheal spirals at 33 X E-7M concentration; assay type: functional, Trachea; how it was run: as §2
Cavia porcellus [22] = assay: In vivo percent protection against aerosolized LTD4 induced dyspnea in guinea pig at 100 umol/kg po (60 minutes post oral dosing); 23/6; assay type: functional
Cavia porcellus [23] = organism: Cavia porcellus; assay: In vitro antagonism of 8 nM of peptidoleukotriene (LTE4) induced contraction of guinea pig tracheal spirals at 1 X E-7M concentration; assay type: functional, Trachea; how it was run: as §2

SMILES: COc1cc(C(=O)NS(=O)(=O)c2ccccc2C)ccc1Cn1ccc2ccc(NC(=O)CC3CCCC3)cc21
Protection (Cavia porcellus [1]): 40% | pKB (Cavia porcellus [2]): 9.9

SMILES: CCCCC(CC)C(=O)Nc1ccc2ccn(Cc3ccc(C(=O)O)cc3OCCCc3ccccc3)c2c1 (stereo unspecified)
Antagonism (Cavia porcellus [6]): 18%

SMILES: COc1cc(C(=O)NS(=O)(=O)c2ccccc2)ccc1Cn1ncc2ccc(NC(=O)CC3CCCC3)cc21
Antagonism (Cavia porcellus [7]): 23% | Antagonism (Cavia porcellus [8]): 100% | pKB (Cavia porcellus [2]): 10.5

SMILES: CCCCC(CC)C(=O)Nc1ccc2ccn(Cc3ccc(C(=O)NS(=O)(=O)CCCC)cc3OC)c2c1 (stereo unspecified)
Antagonism (Cavia porcellus [12]): 63% | Antagonism (Cavia porcellus [13]): 100%

SMILES: CCCCOC(=O)Nc1ccc2cnn(Cc3ccc(C(=O)NS(=O)(=O)c4ccccc4)cc3OC)c2c1
Antagonism (Cavia porcellus [11]): 77% | Antagonism (Cavia porcellus [18]): 100% | pKB (Cavia porcellus [2]): 9.2

SMILES: COc1cc(CNS(=O)(=O)c2ccccc2)ccc1Cn1ccc2ccc(NC(=O)OC3CCCC3)cc21
Antagonism (Cavia porcellus [20]): inactive

Further lines, with some results ahead:

pKB [5]: 6.7
SMILES: CCCCOC(=O)Nc1ccc2cnn(Cc3ccc(C(=O)O)cc3OC)c2c1
Antagonism (Cavia porcellus [3]): 56% | Protection (Cavia porcellus [4]): 33%

pKB [5]: 10.3
SMILES: COc1cc(C(=O)NS(=O)(=O)c2ccccc2)ccc1Cn1ncc2ccc(NC(=O)OC3CCCC3)cc21 [ICI-198615]
Protection (Cavia porcellus [9]): 37% | Protection (Cavia porcellus [10]): 89% | Antagonism (Cavia porcellus [8]): 69% | Antagonism (Cavia porcellus [11]): 100%

pKB [5]: 7.1
SMILES: CCC(C(=O)Nc1ccc2cnn(Cc3ccc(C(=O)O)cc3OC)c2c1)c1ccccc1 (stereo unspecified)
Antagonism (Cavia porcellus [3]): 30% | Protection (Cavia porcellus [14]): 14%

pKB [5]: 9.5
SMILES: COc1cc(C(=O)NS(=O)(=O)c2ccccc2)ccc1Cn1ccc2ccc(NC(=O)OC3CCCC3)cc21
Protection (Cavia porcellus [15]): 67% | Protection (Cavia porcellus [16]): 48% | Antagonism (Cavia porcellus [11]): 61% | Antagonism (Cavia porcellus [17]): 100%

pKB [5]: 9.6
SMILES: COc1cc(C(=O)NS(=O)(=O)c2ccccc2)ccc1Cn1ccc2ccc(NC(=O)CC3CCCC3)cc21
Protection (Cavia porcellus [19]): 43% | Antagonism (Cavia porcellus [8]): 50% | Antagonism (Cavia porcellus [11]): 92%

pKB [5]: 7.8
SMILES: COc1cc(C(=O)O)ccc1Cn1ccc2ccc(NC(=O)OC3CCCC3)cc21
Antagonism (Cavia porcellus [21]): 100% | Protection (Cavia porcellus [22]): 23% | Antagonism (Cavia porcellus [23]): 61%
